Measurements pooled from the literature.
Each line is one published result; the experiments were not run side by side.
CHRM1: Muscarinic acetylcholine receptor M1 (CHRM1, Homo sapiens, UniProt P11229)
CYP3A4: Cytochrome P450 3A4 (CYP3A4, Homo sapiens, UniProt P08684)
ALDH2: Aldehyde dehydrogenase, mitochondrial (ALDH2, Homo sapiens, UniProt P05091)
HDAC11: Histone deacetylase 11 (HDAC11, Homo sapiens, UniProt Q96DB2)

target | assay | test system | conditions | IC50 | SMILES
CHRM1 | ligand displacement, radioligand |  | cell membranes | > 30 µM | O=C(CCNC(=O)CNC(=O)CC(c1ccccc1)(c1ccccc1)c1ccccc1)NC[C@@H]1CCCN(Cc2ccc(F)nc2)C1
CYP3A4 | enzyme activity, inhibitor |  |  | 10.8 µM | Cn1ccc(-c2ccc(-c3cc(C(=O)O)cc4cc(-c5ccc(C(F)(F)F)cc5)ccc34)cc2)n1
ALDH2 | enzyme activity, inhibitor, fluorescence |  |  | < 10 µM | Nc1nc2c(s1)C(c1ccccc1Cl)CC(=O)N2 (centres unmarked)
Taste receptor type 2 member 14 (TAS2R14, Homo sapiens, UniProt Q9NYV8) | inositol phosphate, antagonist, TR-FRET |  |  | 600 µM | CCCN(CCC)S(=O)(=O)c1ccc(C(=O)O)cc1
ALDH2 | enzyme activity, inhibitor, fluorescence |  |  | 12.7 µM | Cc1cccc2c1NC(=O)/C2=C/c1cc(Cl)c(O)c(Cl)c1
Tyrosine-protein kinase JAK1 (JAK1, Homo sapiens, UniProt P23458) | enzyme activity, inhibitor, ELISA |  |  | 0.804 µM | Cc1cc2c(cc1C)N[C@H](c1ccccc1)[C@@H](O)C(=O)N2
Endonuclease III-like protein 1 (NTHL1, Homo sapiens, UniProt P78549) | enzyme activity, inhibitor |  |  | > 100 µM | Nc1cnccc1Nc1ccc(Cl)c(Cl)c1
Solute carrier organic anion transporter family member 1B1 (SLCO1B1, Homo sapiens, UniProt Q9Y6L6) | transporter uptake, inhibitor, radiometric |  | oocytes | 1.54 µM | CCc1oc2ccccc2c1C(=O)c1cc(Br)c(O)c(Br)c1
Coagulation factor XII (F12, Homo sapiens, UniProt P00748) | enzyme activity, inhibitor |  |  | 0.0326 µM | N=C(N)c1ccc2cc(OC(=O)c3ccc(N=C(N)N)cc3)ccc2c1
RAF proto-oncogene serine/threonine-protein kinase (RAF1, Homo sapiens, UniProt P04049, Y340D/Y341D) | enzyme activity, inhibitor, ADP detection |  |  | 0.0044 µM | Cc1cc2c(C(N)=O)c(N)n(-c3c(C)ccc(O)c3C)c2nc1C
HDAC11 | enzyme activity, inhibitor |  |  | > 10 µM | COc1ccc(N(Cc2csc(-c3ccccc3)n2)C(=O)CCCCCC(=O)NO)cc1
CYP3A4 | enzyme activity, inhibitor, fluorescence |  | pH 8 | 56.1 µM | CN(C)C(=O)c1cc2cnc(Nc3ccc(-c4ccc5c(=O)cc(N6CCOCC6)oc5c4)cc3)nc2n1C1CCCC1
CHRM1 | ligand displacement, radioligand |  | cell membranes | 5.9 µM | O=C(CCNC(=O)CNC(=O)CC(c1ccccc1)(c1ccccc1)c1ccccc1)NCC1CCN(Cc2ccc(F)cc2)CC1
HDAC11 | enzyme activity, inhibitor |  |  | > 10 µM | COc1ccc(N(Cc2csc(-c3ccc(C)cc3)n2)C(=O)CCCCCC(=O)NO)cc1
ALDH2 | enzyme activity, inhibitor, fluorescence |  |  | < 10 µM | OC[C@H]1O[C@@H](Oc2ccc(O)c3cccc(O)c23)[C@H](O)[C@@H](O)[C@@H]1O
CYP3A4 | enzyme activity, inhibitor | human, liver microsomes | 5 min, pH 7.4, testosterone probe | 49 µM | CC(C)(C)S(=O)(=O)c1cc2c(Nc3ccc4scnc4c3)ncnc2cc1OCCOP(=O)(O)O
Chymase (CMA1, Homo sapiens, UniProt P23946) | enzyme activity, inhibitor |  |  | 0.00777 µM | CC(C)C[C@H](NC(=O)[C@@H](NC(=O)N[C@@H](Cc1ccccc1)C(=O)O)[C@@H]1CCN=C(N)N1)C(=O)N[C@H](C=O)Cc1ccccc1
